These results are taken from ChEMBL document CHEMBL4014306, “Pyrazolopyrimidines as Potent Stimulators for Transient Receptor Potential Canonical 3/6/7 Channels” (J Med Chem, 2017).

Holding throughout (assay type): cell-based
Assay [1] has as its target T1, Short transient receptor potential channel 6 (Mus musculus, UniProt Q61143).
T1 sequence (Q61143 whole entry): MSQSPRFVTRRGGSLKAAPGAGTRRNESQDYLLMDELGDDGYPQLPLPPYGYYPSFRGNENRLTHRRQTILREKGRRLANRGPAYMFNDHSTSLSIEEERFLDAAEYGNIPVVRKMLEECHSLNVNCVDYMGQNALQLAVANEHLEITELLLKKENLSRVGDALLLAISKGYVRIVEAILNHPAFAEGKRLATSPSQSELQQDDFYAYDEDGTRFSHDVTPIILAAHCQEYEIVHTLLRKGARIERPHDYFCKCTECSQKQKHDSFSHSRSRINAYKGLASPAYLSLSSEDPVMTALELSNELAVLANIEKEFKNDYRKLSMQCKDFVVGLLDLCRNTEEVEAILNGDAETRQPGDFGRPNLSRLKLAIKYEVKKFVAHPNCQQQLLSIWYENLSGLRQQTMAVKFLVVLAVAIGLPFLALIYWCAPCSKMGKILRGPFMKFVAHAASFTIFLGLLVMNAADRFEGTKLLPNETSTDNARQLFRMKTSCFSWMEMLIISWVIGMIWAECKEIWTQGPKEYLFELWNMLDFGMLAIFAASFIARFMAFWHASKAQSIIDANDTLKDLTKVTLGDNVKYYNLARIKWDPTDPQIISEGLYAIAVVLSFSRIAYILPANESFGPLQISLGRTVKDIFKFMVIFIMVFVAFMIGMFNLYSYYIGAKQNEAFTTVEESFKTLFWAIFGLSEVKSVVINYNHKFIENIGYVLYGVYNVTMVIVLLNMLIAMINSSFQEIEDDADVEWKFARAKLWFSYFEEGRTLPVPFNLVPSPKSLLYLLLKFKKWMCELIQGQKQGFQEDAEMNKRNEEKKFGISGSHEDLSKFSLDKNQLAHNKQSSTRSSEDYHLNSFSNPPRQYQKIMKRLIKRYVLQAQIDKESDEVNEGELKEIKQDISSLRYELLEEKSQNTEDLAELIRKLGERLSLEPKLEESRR
As to the kind of experiment: Agonist activity at mouse TRPC6 expressed in HEK293 cells co-expressing Gq11-PLCbeta fused M5 receptor assessed as peak current changes at +80 mV by whole cell patch-clamp method. The gist of the method:
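Whole-cell patch clamp of TRPC6/M5 HEK293 cells. Pipette solution: 110 CsCl, 10 BAPTA, 4.77 CaCl2 (400 nM free Ca2+), pH 7.2. Bath at 0.1 mM Ca2+, pH 7.4. Ramps from +100 to −100 mV (100 ms) every 1 s from a 0 mV holding potential. Concentrations of 0.1–100 μM applied consecutively by perfusion. EC50 from currents at +80 mV.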

The target of assay [2] is T2, Transient receptor potential cation channel subfamily V member 3 (Mus musculus) (UniProt Q8K424).
T2 sequence (whole entry): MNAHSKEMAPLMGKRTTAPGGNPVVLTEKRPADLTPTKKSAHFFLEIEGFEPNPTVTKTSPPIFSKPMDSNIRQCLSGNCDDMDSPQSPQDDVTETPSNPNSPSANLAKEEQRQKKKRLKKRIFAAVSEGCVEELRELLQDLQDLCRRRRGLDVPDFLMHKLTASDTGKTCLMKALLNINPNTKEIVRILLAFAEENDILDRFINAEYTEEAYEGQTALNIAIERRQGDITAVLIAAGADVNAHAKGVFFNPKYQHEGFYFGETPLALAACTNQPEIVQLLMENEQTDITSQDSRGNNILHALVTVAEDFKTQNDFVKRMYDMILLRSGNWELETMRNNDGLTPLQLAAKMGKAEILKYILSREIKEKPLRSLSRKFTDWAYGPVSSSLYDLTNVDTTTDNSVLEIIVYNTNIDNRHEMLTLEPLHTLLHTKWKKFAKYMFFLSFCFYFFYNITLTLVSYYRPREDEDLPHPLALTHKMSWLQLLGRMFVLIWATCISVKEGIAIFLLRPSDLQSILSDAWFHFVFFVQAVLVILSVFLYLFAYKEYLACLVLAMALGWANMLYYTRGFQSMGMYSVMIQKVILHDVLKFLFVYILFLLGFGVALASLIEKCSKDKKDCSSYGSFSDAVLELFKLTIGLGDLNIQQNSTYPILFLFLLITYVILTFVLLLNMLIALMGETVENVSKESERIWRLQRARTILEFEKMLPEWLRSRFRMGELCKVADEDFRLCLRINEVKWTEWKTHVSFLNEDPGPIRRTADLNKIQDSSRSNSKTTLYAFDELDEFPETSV
As to the kind of experiment: Agonist activity at mouse TRPV3 expressed in HEK293 cells assessed as increase in intracellular calcium level at 33 uM measured for 2.5 mins by Fluo-8-AM dye based fluorescence assay.

In assay [3] the target is T3, Short transient receptor potential channel 6 (Mus musculus) (UniProt Q61143).
T3 sequence (whole entry): T1 sequence (Q61143 whole entry)
As to the kind of experiment: Antagonist activity at mouse TRPC6 expressed in HEK293 cells co-expressing Gq11-PLCbeta fused M5 receptor assessed as channel desensitization at 20 to 100 uM at +80 mV in presence of 0.1 mM Ca2+ by whole cell patch-clamp method. Summed up: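 Whole-cell clamp of TRPC6/M5 or TRPC7 HEK293 cells with 0.1 mM Ca2+ bath and 400 nM free Ca2+ pipette. Ramps +100 to −100 mV every 1 s. Increasing concentrations given consecutively by perfusion (TRPC6 highest 20–100 μM; TRPC7 up to 30 μM). Currents at positive and negative potentials followed for desensitization.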

The structures appear in SMILES notation. Activity calls are given as the source filed them. The rule behind the calls is not given here.

As to `CCOC(=O)N1CCC(c2cc(O)n3nc(C)c(-c4ccc(F)cc4)c3n2)CC1`, the EC50 in assay [1] was 2500 to 6280 nM. In addition, the outcome in assay [2] and in assay [3] was inactive.
On to `Cc1nn2c(O)cc(C3CCN(C(=O)OCc4ccccc4)CC3)nc2c1-c1ccc(Cl)cc1`, for which the EC50 in assay [1] stood at 2050 nM. The result in assay [2] and in assay [3] was inactive.
With `Cc1nn2c(O)cc(C3CCN(C(=O)OCc4ccccc4)CC3)nc2c1-c1ccc(F)cc1`, the 50% effective concentration (EC50) in assay [1] was 3240 nM. The result in assay [2] and in assay [3] was inactive.
As for `CCOC(=O)N1CCC(c2cc(O)n3nc(C)c(-c4ccc(C(F)(F)F)cc4)c3n2)CC1`, in assay [1], the EC50 is 890 nM. Also, the outcome in assay [2] and in assay [3] was inactive.
